# Screening data as filed in PubChem.
# Hits are enriched below; roughly 3.5% of the tested compounds scored in any of these assays.
# MrgX1 ag: activates human MrgX1 receptor signaling; Q96LB2; MrgX1-HEK293 cells, Fluo-4 calcium fluorescence, agonist mode; hits give high values; B-score at 10 µM; 310,000 compounds, 0.44% hits;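 active = calcium response B-score plate-corrected fluorescence ratio at least 3 library SD, with starting fluorescence B-score inside 5 SD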
# Target sequence (Q96LB2 whole entry, looked up): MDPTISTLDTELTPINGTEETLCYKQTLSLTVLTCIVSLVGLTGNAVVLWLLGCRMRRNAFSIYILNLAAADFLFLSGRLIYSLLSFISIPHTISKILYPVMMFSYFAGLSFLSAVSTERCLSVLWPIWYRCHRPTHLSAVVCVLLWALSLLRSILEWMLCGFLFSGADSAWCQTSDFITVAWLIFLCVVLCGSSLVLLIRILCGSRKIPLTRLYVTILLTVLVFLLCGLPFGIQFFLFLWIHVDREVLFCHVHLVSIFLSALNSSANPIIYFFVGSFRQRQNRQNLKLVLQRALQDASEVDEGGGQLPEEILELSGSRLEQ
#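 Test system: HEK293 cells stably expressing human MrgX1 receptor; amount: 15,000 cells per well; doses: compound delivered in addition one of three; times: overnight plating before 1 h dye loading; detection: Fluo-4 NW calcium-flux fluorescence, kinetic read; read-out basis: B-scored fluorescence response ratio; controls: positive and negative controls per plate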
# MrgX1 allo act: human MrgX1 positive allosteric modulation, primary screen. AID 588675. B-score at 10 µM. 310,000 compounds, 0.63% hits. MrgX1-HEK293, Fluo-4 calcium flux, FDSS; hits give high values. Q96LB2;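 active = plate-corrected calcium response at least 3 library SD above typical, normal starting fluorescence, not activating the receptor alone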;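 also: compound read alongside a low EC10 to EC30 dose of BAM8-22 agonist; peak minus trough fluorescence over baseline measured at the second addition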
# MrgX1 antagonist: antagonists of human MrgX1 receptor | Q96LB2 | MRGX1-HEK293 calcium flux, Fluo-4, BAM8-22 antagonism; hits give low values | B-score at 10 µM | 310,000 compounds, 1.3% hits;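 active = calcium-response B-score plate-corrected more than 3 library SD below zero, starting fluorescence within 5 deviations, no agonist response on first addition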;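 also: peak minus trough fluorescence over baseline after final BAM8-22 challenge near maximal dose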
# RGS4 pot: potentiators or activators of RGS4; 310,000 compounds, 0.92% hits; B-score at 10 µM; AID 463111; HEK293 M3R/inducible RGS4, carbachol calcium flux Fluo4; hits give low values;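 active = B-score of the integrated calcium signal more than 4 SD below the library mean, with starting fluorescence not abnormally high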;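 also: negative B-score means reduced calcium response which marks RGS4 activation or potentiation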
#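 Assay system: Inducible-RGS4 HEK293 cells carrying M3 receptor | Schedule: Compound preincubation 20 min at room temperature before agonist | Signal: Kinetic calcium fluorescence imaging with Fluo4-AM dye, 2 µM | Read-out basis: B score from integrated fluorescence ratio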
# RGS4 inh: inhibitors of human RGS4; P49798; HEK293 M3R/RGS4 inducible, Fluo-4 calcium flux; hits give high values; triggered by carbachol at its EC20; B-score at 10 µM; 310,000 compounds, 0.45% hits; AID 463165;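 active = B-score, a plate-corrected calcium signal, over three deviations above library mean, with baseline fluorescence within five deviations of library mean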;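 also: RGS4 expression induced by doxycycline in cells with stable M3 receptor; B-score is computed from the integrated fluorescence ratio over baseline after carbachol; higher B-score means a larger calcium signal and so more RGS4 inhibition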
# Target sequence (P49798 whole entry, looked up): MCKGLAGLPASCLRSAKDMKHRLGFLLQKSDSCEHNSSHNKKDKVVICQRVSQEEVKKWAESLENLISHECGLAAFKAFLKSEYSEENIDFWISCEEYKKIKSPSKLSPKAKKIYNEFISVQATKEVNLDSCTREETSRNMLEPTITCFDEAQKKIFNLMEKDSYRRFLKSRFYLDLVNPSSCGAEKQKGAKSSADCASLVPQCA
# MrgX1 antag conf: human MrgX1 receptor antagonism, re-confirmation screen; AID 602420; MrgX1-HEK293, BAM8-22 calcium flux, Fluo-4; hits give low values; remaining BAM8-22 calcium response % of control (hits give low values), % at 10 µM; shares compounds with MrgX1 antagonist; 2,300 compounds, 19% hits;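 active = remaining agonist calcium response no higher than 100% minus 3 SD of agonist-only control wells, with starting fluorescence near control levels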;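 also: agonist BAM8-22 given at a near maximal EC90 to ECmax level; peak minus minimum fluorescence divided by baseline after agonist addition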
# HEK293 Ca flux: MrgX1 antagonist counter-screen hit in parental HEK293 cells. fluorescence ratio F(max-min)/F0 at 10 µM. Fluo-4 calcium fluorescence, FDSS. AID 624111. shares compounds with MrgX1 antagonist. 4,000 compounds, 2% hits;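 active = duplicate-averaged calcium fluorescence ratio at least three times the standard deviation of buffer wells, a nonspecific response in parental cells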
# HEK293 Ca counter: MrgX1 allosteric activator counter-screen hit in parental HEK293 cells; 4,000 compounds, 0.4% hits; shares compounds with MrgX1 antagonist; fluorescence ratio F(max-min)/F0 at 10 µM; parental HEK293 calcium flux, Fluo-4 fluorescence ratio; hits give high values; AID 624114;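 active = calcium fluorescence ratio, averaged over duplicates, at least 3 SD of the buffer-well ratio, meaning a nonspecific response in receptor-free cells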;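 also: untransfected parental HEK293 lacking MrgX1 used as counterscreen for MrgX1 allosteric activators; fluorescence change taken during the second addition on a kinetic imager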
# HEK293 Ca cntr2: activity in parental HEK293 cells lacking MrgX1 receptor; shares compounds with MrgX1 antagonist; Fluo-4 calcium fluorescence (FDSS); hits give high values; fluorescence ratio F(max-min)/F0 at 10 µM; 4,000 compounds, 8.7% hits;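 active = calcium fluorescence ratio at least three times the spread of buffer wells, meaning a non-specific response in parental cells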
# Numbers without * were called inactive; i = inactive; . = no result given.
SMILES,MrgX1 ag,MrgX1 allo act,MrgX1 antagonist,RGS4 pot,RGS4 inh,MrgX1 antag conf,HEK293 Ca flux,HEK293 Ca counter,HEK293 Ca cntr2
CCOCCCNC(=O)/C(C#N)=C/c1cc(OC)c(O)c([N+](=O)[O-])c1,i,i,i,i,i,.,.,.,.
COc1ccc(-c2noc(N3CCCC(C(=O)Nc4ccc(F)cc4F)C3)n2)cc1 (stereo not drawn),i,i,-4.6*,i,i,i,i,i,i
Cc1csc2nc(=O)c3ccccc3n12,.,.,.,i,i,.,.,.,.
CCOC(=O)C1CCCN(S(=O)(=O)c2cc3c4c(c2)CCN4C(=O)CC3)C1 (stereo not drawn),i,i,-4.8*,i,i,i,i,i,i
CCCOC(=O)c1cc(=O)[nH]c2ccccc12,i,i,-4.7*,i,i,i,i,i,i
O=C(Nc1ccc2nn(-c3ccccc3)nc2c1)c1cccnc1,i,i,-5.7*,i,i,84%*,i,i,i
COc1ccc(C(c2nnnn2C2CCCC2)N2CCN(C(=O)c3ccco3)CC2)cc1OC (stereo not drawn),i,i,i,i,i,.,.,.,.
CCOc1cc(N2CCOCC2)c(OCC)cc1NC(=O)c1ccc(C)cc1,i,i,-12*,i,i,i,i,i,i
CC(=O)Nc1ccc2c(c1)CCCC2=O,i,i,-4.6*,i,i,77%*,i,i,i
CCn1ccc(C(=O)Nc2ncc(C)s2)n1,i,i,-5.4*,i,i,i,i,i,i
CCN1CCN(c2oc(COc3ccc(Cl)cc3)nc2C#N)CC1,i,i,i,i,i,.,.,.,.
O=C(O)c1cccc(Nc2nc(Nc3ccccc3)nc(N3CCCC3)n2)c1,i,i,i,i,i,.,.,.,.
Cc1ccc([N+](=O)[O-])cc1S(=O)(=O)Nc1ccc(OCC(=O)N2CCOCC2)cc1,i,i,i,i,i,.,.,.,.
COc1ccc(CCC(=O)Nc2nnc(C)s2)cc1,i,i,i,i,i,.,.,.,.
COc1ccc([C@@H]2CC(=O)c3c(O)cc(O)cc3O2)cc1O,i,i,i,.,.,.,.,.,.
O=C(Nc1ccc(S(=O)(=O)Nc2nccs2)cc1)c1cc(-c2ccccc2)nc2ccccc12,i,i,i,i,i,.,.,.,.
CC(C(=O)Nc1cc([N+](=O)[O-])ccc1Cl)N1CCN(c2ccc(O)cc2)CC1 (stereo not drawn),i,i,i,i,i,.,.,.,.
Cc1ccc2nc(N(CCCN(C)C)C(=O)c3ccc(S(=O)(=O)N4CCCCCC4)cc3)sc2c1,i,i,i,i,i,.,.,.,.
COc1cccc(C(=O)Nc2cccc(C(=O)NCC(C)C)c2)c1,i,i,-6.5*,i,i,i,i,i,i
Cc1cc(C)c2nc(SCC(=O)NNC(=O)c3ccco3)c(C)cc2c1,i,i,i,i,i,.,.,.,.
COc1ccccc1NC(=O)C1=C(C)Nc2nc(-c3cccs3)nn2C1c1cccnc1 (stereo not drawn),i,i,-5.2*,i,i,i,i,i,i
CC1CC(C)(C)NC(=S)N1CCCC(=O)N1CCN(c2ccc(F)cc2)CC1 (stereo not drawn),i,i,i,i,i,.,.,.,.
CCC(=O)CCC(=O)c1ccc2ccccc2c1,i,i,i,i,i,.,.,.,.
CCC(=O)Nc1nc(N)n(-c2ccccc2)n1,i,i,-6.9*,i,i,i,i,i,i
CC(C)Oc1ccc2c(c1)OC(c1ccccc1)(C(F)(F)F)NC2=O (stereo not drawn),i,i,-5.8*,i,i,i,i,i,i
SMILES,MrgX1 ag,MrgX1 allo act,MrgX1 antagonist,RGS4 pot,RGS4 inh,MrgX1 antag conf,HEK293 Ca flux,HEK293 Ca counter,HEK293 Ca cntr2
Cc1ccc(C(=O)Nc2ccc3c(c2)C(=O)N(C)C3=O)c(C)c1,i,i,-6.8*,i,i,i,i,i,i
CCS(=O)(=O)N1CCC(C(=O)NCc2ccc(OC)cc2)CC1,i,i,-6.3*,i,i,i,i,i,i
CN1CCN(C2Cc3ccccc3Sc3ccc(Cl)cc32)CC1 (stereo not drawn),i,i,i,.,.,.,.,.,.
CS(=O)(=O)c1nsc2nc(=O)c(/C=C3\C=Nc4ccccc43)c(N)n12,i,i,i,i,i,.,.,.,.
NC(=S)Nc1cccc2cc3ccccc3cc12,i,i,i,i,i,.,.,.,.
COC(=O)c1cc2c(ccn2-c2ccc(F)cc2)n1Cc1ccc(C#N)cc1,i,i,-4.7*,i,i,i,i,i,i
CC(C)OC(=O)CSc1nnc2c(n1)[nH]c1ccc(F)cc12,i,i,i,i,i,.,.,.,.
COc1cc(NC(=O)COC(=O)c2n[nH]c3ccccc23)c(C)cc1[N+](=O)[O-],i,i,i,i,i,.,.,.,.
CCOC(=O)Cn1c(=O)cc(C)c2ccccc21,i,i,-8.5*,i,i,i,i,i,i
CC1(CCc2ccccc2)NC(=O)N(CC(=O)Nc2ccc(S(N)(=O)=O)cc2)C1=O (stereo not drawn),i,i,i,i,i,.,.,.,.
O=C(Nc1nsc(-c2ccccc2)n1)c1cccs1,i,i,-10*,i,i,i,i,i,i
CCOC(=O)c1cnc2nc(C(F)(F)F)[nH]n2c1=O,i,i,-5.5*,i,i,i,i,i,i
CCOc1ccc(S(=O)(=O)Nc2ncn[nH]2)cc1,i,i,i,i,i,.,.,.,.
